Source: PubChem BioAssay
A selection: hits, their analogues and other compounds. The true share with any hit is near 3.6%.
RAM network inh – inhibitors of the yeast RAM network, primary screen, dse1pr::URA3 reporter, 5-FOA selection; S. cerevisiae dse1pr::URA3 reporter, 5-FOA growth OD615, 2 d; analog-sensitive cbk1-as2 kinase mutant strain; inhibition, % at 50 µM; actives 1.8% (n = 190,000); AID 868, 2007;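 active = inhibition above a set limit, 3 SD over mean compound inhibition, cut at about 8.4% in these data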;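 note: 0% = DMSO-only wells with no growth and 100% = 10 µM 1-NA-PP1 full growth; inhibition rescues growth on 5-FOA so higher OD means more RAM inhibition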
Yeast lifespan up – compounds extending yeast replicative lifespan, primary screen, S. cerevisiae, OD615; S. cerevisiae growth with nicotinamide; deaD strain in restrictive glucose medium; inhibition of the nicotinamide effect, % at 10 µM; actives 0.68% (n = 130,000);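 active = inhibition above a set limit, placed 3 SD over the median of all compounds, cut at about 26% in these data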;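 note: 0% = nicotinamide-treated wells and 100% = cells grown without nicotinamide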
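Test system: DeaD-strain S. cerevisiae / Buffer or medium: restrictive glucose medium / Also added: nicotinamide 1.5 mM / Doses: one concentration, 10 µM, DMSO 0.25% / Schedule: 48 h at 30 °C / Signal: OD615 measurement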
Measles CPE – compounds protecting cells from measles virus cytopathic effect, primary screen, measles RdRp inhibitor project, single point, MLSMR library, absorbance; Measles virus-infected cells, CPE protection; protection (pct of control), % at 4 µM; actives 1.5% (n = 140,000); AID 841, 2007; in the data active = protection mostly above about 24%, no sharp cut-off; inactive = mostly below about 26%
BB579 growth dn – growth inhibitors of yeast BB579 in restrictive medium, primary screen, yeast lifespan-shortening project, S. cerevisiae; actives 0.51% (n = 140,000); inhibition, % at 10 µM; AID 804, 2007; OD615, 48 h;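 active = inhibition above a set limit, 3 SD over the mean compound inhibition, cut at about 44% in these data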
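Test system: Saccharomyces cerevisiae DeaD strain BB579, replicative lifespan model yeast | Buffer or medium: Restrictive CSMM-D medium | Doses: One dose, 10 µM compound with 0.25% DMSO | Incubation: 48 h exposure, 30 °C | Detection: Culture absorbance at 615 nm | Control set: Amphotericin B at 10 µg/mL as positive control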
* hit, by the source's call.

How did Cc1c2ccncc2c(C)c2c1[nH]c1ccccc12 do in these assays?
RAM network inh: -1; Yeast lifespan up: -8; Measles CPE: 0; BB579 growth dn: 100*

What do the screens show for `Cc1ccc(N2C(=O)NC(=O)/C(=C/C=C/c3ccco3)C2=O)cc1`?
RAM network inh: 5; Yeast lifespan up: 27*; Measles CPE: 2; BB579 growth dn: -26

Results for CCN(CCNc1ccc([N+](=O)[O-])c2cccnc12)S(=O)(=O)c1ccc(Cl)cc1 ?
RAM network inh: 9.5*; Yeast lifespan up: -26; Measles CPE: 6; BB579 growth dn: -53

What do the screens show for `Cc1ccc(CN2C3CCCC2CC(NC(=S)NCc2ccccc2)C3)cc1` (stereo unspecified)?
RAM network inh: 1

What do the screens show for `Cc1ccc(Sc2ccc(C=C3C(=O)N(C)C(=O)N(C)C3=O)o2)cc1`?
RAM network inh: 8

Results for CN1C(=O)C(=Cc2ccc(-c3cccc(Cl)c3)o2)C(=O)N(C)C1=O ?
RAM network inh: 0; Yeast lifespan up: 21; Measles CPE: 20*; BB579 growth dn: -17

How did Cn1cc(C(=O)c2ccccc2)c2ccccc21 do in these assays?
RAM network inh: 1; Yeast lifespan up: -6; Measles CPE: 12; BB579 growth dn: -10

What do the screens show for `COP(=O)(OC)C(O)C(Cl)(Cl)Cl` (stereo unspecified)?
RAM network inh: 1; Yeast lifespan up: 4; Measles CPE: 12; BB579 growth dn: -19

Results for CC1(C)COC(Nc2cccc(Cl)c2)=N1 ?
RAM network inh: 1; Yeast lifespan up: -4; Measles CPE: 11; BB579 growth dn: -36

What do the screens show for `CC(C)c1ccc(N2C(=O)NC(=O)/C(=C/C=C/c3ccco3)C2=O)cc1`?
RAM network inh: 2; Yeast lifespan up: 11; Measles CPE: 0; BB579 growth dn: -21

Results for O=C(Nc1cccc2ccccc12)c1nn(C23CC4CC(CC(C4)C2)C3)cc1Br ?
RAM network inh: 2; Yeast lifespan up: -14; Measles CPE: 38*; BB579 growth dn: -38

Results for CCN(CC)c1ccc(N=Cc2c(O)n(-c3ccc(Cl)cc3)c(=O)[nH]c2=O)cc1 ?
RAM network inh: 11*; Yeast lifespan up: -18; Measles CPE: 2; BB579 growth dn: -19

Results for COC(=O)C(O)(c1ccc2c(c1)CCCN2)C(F)(F)F (stereo unspecified) ?
RAM network inh: 1; Yeast lifespan up: -6; Measles CPE: 7; BB579 growth dn: -18

Results for CCCN1C2CCCC1CC(NC(C)=O)C2 (stereo unspecified) ?
RAM network inh: 1; Yeast lifespan up: -10; Measles CPE: 49*; BB579 growth dn: -30

How did CCC(CC)N1CCN(C(=O)Cc2ccccc2)CC1 do in these assays?
RAM network inh: 0; Measles CPE: 43*; BB579 growth dn: -20

What do the screens show for `CN1C(=O)C(=Cc2ccc(N3CCCCCC3)o2)C(=O)N(C)C1=S`?
RAM network inh: 8.7*; Yeast lifespan up: -8; Measles CPE: 6; BB579 growth dn: -50

How did CNS(=O)(=O)c1ccc(N=Cc2c(O)n(-c3cccc(C)c3)c(=O)[nH]c2=O)cc1 do in these assays?
RAM network inh: 1

Results for CN(C)C1(c2nnnn2CCOC(=O)Nc2ccc(Cl)cc2)CCCCC1 ?
RAM network inh: 1; Yeast lifespan up: 66*; Measles CPE: 3; BB579 growth dn: -12

Results for CCC(CO)Nc1ccc([N+](=O)[O-])c2cccnc12 (stereo unspecified) ?
RAM network inh: 2; Yeast lifespan up: -21; Measles CPE: 8; BB579 growth dn: -25

What do the screens show for `CN1C(=O)C(=Cc2ccc(N3CCOCC3)o2)C(=O)N(C)C1=O`?
RAM network inh: 0; Yeast lifespan up: -4; Measles CPE: 25; BB579 growth dn: -13

Results for C(=NC12CN3CN(CN(C3)C1)C2)c1cccs1 ?
RAM network inh: 2; Yeast lifespan up: -18; Measles CPE: 55*; BB579 growth dn: -25

How did Cc1nc2ccccc2c(=O)n1-c1ccc(F)cc1 do in these assays?
RAM network inh: 0; Yeast lifespan up: -11; Measles CPE: 31*; BB579 growth dn: -92

How did Cc1ccc2c(c1)C1CN(C)CCC1N2C(=O)/C=C/c1ccc2c(c1)OCO2 (stereo unspecified) do in these assays?
RAM network inh: 1

Results for Cc1cc(OCc2ccc([N+](=O)[O-])cc2)c2c3c(c(=O)oc2c1)CCCC3 ?
RAM network inh: 4; Yeast lifespan up: -5; Measles CPE: 46*; BB579 growth dn: -12

Results for CC/C(=N\N1CCCCCC1)c1c(O)n(-c2ccccc2C)c(=O)[nH]c1=O ?
RAM network inh: 1; Yeast lifespan up: -1; Measles CPE: 13; BB579 growth dn: -30

How did CCN(CC)CC(O)c1ccc(C2CCCC2)cc1 (stereo unspecified) do in these assays?
RAM network inh: 0; Yeast lifespan up: 3; Measles CPE: 7; BB579 growth dn: -44

How did Cc1cc(C)cc(N2C(=O)NC(=O)/C(=C\C=C\c3ccco3)C2=O)c1 do in these assays?
RAM network inh: 4; Yeast lifespan up: 28*; Measles CPE: 1; BB579 growth dn: -13

How did CCN(CCNc1ccc([N+](=O)[O-])c2cccnc12)S(=O)(=O)c1ccccc1 do in these assays?
RAM network inh: 5; Yeast lifespan up: 3; Measles CPE: 5; BB579 growth dn: -31

How did Cc1c(N=Nc2c(O)n(C)c(=O)n(C)c2=O)c(=O)n(-c2ccccc2)n1C do in these assays?
RAM network inh: 2; Yeast lifespan up: 1; Measles CPE: 10; BB579 growth dn: -6

How did CN1C2CCC1CC(OC(=O)c1ccc(Cl)cc1)(C(=O)O)C2 (stereo unspecified) do in these assays?
RAM network inh: 1; Yeast lifespan up: -1; Measles CPE: 13; BB579 growth dn: 19

What do the screens show for `Fc1c(F)c(F)c(N2CCNCC2)c(F)c1F`?
RAM network inh: 3

Results for CNC(=S)N1CC2CC(C1)c1cccc(=O)n1C2 (stereo unspecified) ?
RAM network inh: 0

Results for c1ccc2c(c1)[nH]c1cnccc12 ?
RAM network inh: 2; Yeast lifespan up: 6; Measles CPE: 33; BB579 growth dn: -42

What do the screens show for `CNS(=O)(=O)c1ccc(N=Cc2c(O)n(-c3ccccc3)c(=O)[nH]c2=O)cc1`?
RAM network inh: 9.4*

Results for CCOc1ccc(NC(=O)c2c(C)nn(Cc3ccccc3)c2Cl)cc1 ?
RAM network inh: 2; Yeast lifespan up: -3; Measles CPE: 12; BB579 growth dn: -16

What do the screens show for `O=C1N(c2ccc(Cl)cc2)C(c2cccnc2)N2CCCN12` (stereo unspecified)?
RAM network inh: 2

How did O=C(O)Cn1cc(C(=O)c2ccccc2)c2ccccc21 do in these assays?
RAM network inh: 0; Yeast lifespan up: -6; Measles CPE: 40*; BB579 growth dn: -18

How did CCN1C(=O)C(=Cc2ccc(C)s2)C(=O)N(CC)C1=S do in these assays?
RAM network inh: 9.5*; Yeast lifespan up: 66*; Measles CPE: 4; BB579 growth dn: -19
